PMC7145530 (Nucleic Acids Research, 2019)

Columns and labels:
GST-ALKBH3 = assay: GST pull-down of His-RAD51C constructs; type: binding, human; details: 150 μg GST-ALKBH3, ∼100 μg His-protein, room temperature, 2 h; MNase
How it was run: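 His-RAD51C, full-length or Δ42–52, was expressed in E. coli BL21-CodonPlus(DE3)-RIL (1 mM IPTG, 16°C, 18 h) and purified on Ni-NTA. It was incubated with GST-ALKBH3 bound to glutathione beads in 25 mM Tris pH 7.5, 1 mM CaCl₂ and 500 mM NaCl, with 10 U micrococcal nuclease. In competition runs, RAD51C 42–52 or 33–41 peptide was added at 50, 250 or 500 μM. Bound protein was detected by SDS-PAGE and anti-6xHis western blot.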

RAD51D = assay: Yeast two-hybrid with RAD51D; type: binding, human; details: pGBKT7-RAD51C or pGBKT7-RAD51CΔ42-52
ALKBH3 [1] = target: T1, ALKBH3 (Homo sapiens, UniProt Q96Q83); assay: Yeast two-hybrid with ALKBH3; type: binding; details: strain pJ69-4A; growth on dropout plates and lacZ reporter
T1 sequence (Q96Q83 1-286): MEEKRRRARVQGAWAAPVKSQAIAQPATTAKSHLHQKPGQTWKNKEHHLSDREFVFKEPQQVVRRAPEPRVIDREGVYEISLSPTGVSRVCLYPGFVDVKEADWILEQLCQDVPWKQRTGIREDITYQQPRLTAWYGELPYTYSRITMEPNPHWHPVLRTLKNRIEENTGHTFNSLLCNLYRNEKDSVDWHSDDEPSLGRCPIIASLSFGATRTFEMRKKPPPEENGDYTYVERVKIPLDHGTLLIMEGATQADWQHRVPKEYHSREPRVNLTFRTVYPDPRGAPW
How it was run: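 Full-length ALKBH2 or ALKBH3 fused to Gal4 binding domain (pGBKT7) was co-transformed with Gal4 activation domain (pACT2) fusions of RAD51, RAD51B, RAD51C, RAD51D, XRCC2 or XRCC3, or empty vectors. Transformants were selected on SD -Leu -Trp plates at 30°C for 2–3 days, then spotted on -His (triple) or -His -Ade (quadruple) dropout plates. lacZ was scored qualitatively by X-gal filter assay.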

ALKBH3 [2] = target: T1, ALKBH3; assay: Co-immunoprecipitation; type: binding; details: for co-immunoprecipitation of endogenous ALKBH3: NCI-H23 and PC-3, Flag-HA-RAD51C constructs
ALKBH3 [3] = target: T1, ALKBH3; assay: Demethylation assay by dot-blot analysis, 3′-tailed DNA; type: biochemical; details: ALKBH3 0.4 μM, RAD51C or RAD51CΔ42–52 8 μM, 3′-tailed DNA 8 μM, anti-3meC antibody
[4] = tested on: mutant ALKBH3 (H191A, D193A and H257A); assay: Demethylation assay with mutant ALKBH3; type: biochemical, human; details: mutant ALKBH3 0.2 μM, RAD51C 4.0 μM
RAD51 = assay: Yeast two-hybrid with RAD51; type: binding, human; details: pGBKT7-RAD51C or pGBKT7-RAD51CΔ42-52
RAD51B = assay: Yeast two-hybrid with RAD51B; type: binding, human; details: pGBKT7-RAD51C or pGBKT7-RAD51CΔ42-52
ALKBH3 [5] = target: T1, ALKBH3; assay: Demethylation assay by direct detection of formaldehyde; type: biochemical
XRCC3 = assay: Yeast two-hybrid with XRCC3; type: binding, human; details: pGBKT7-RAD51C or pGBKT7-RAD51CΔ42-52
ALKBH3 [6] = target: T1, ALKBH3; assay: Steady-state; type: biochemical
NCI-H23 cells [7] = assay: Cell survival assay; type: cell-based, human; details: MTT, MMS 50–400 μM, 48 h
How it was run: (§1)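 Stable shRNA-knockdown cells (luciferase shRNA as control) seeded at 5000 per well in triplicate. MMS (0, 50, 100, 200, 300, 400 μM) was given continuously for 48 h. Medium was then replaced with 0.5 mg/ml MTT for 4 h at 37°C in the dark, formazan solubilised and A570 read. Percent viability given as mean ± SD from four experiments.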

PC3 cells = assay: Immunofluorescence of 3meC, PC3; type: cell-based, human; details: 48 h
How it was run: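 Stable RAD51C and/or ALKBH3 shRNA-knockdown PC3 cells were grown on chamber slides with MMS, then fixed in 4% formaldehyde (15 min, RT). DNA was denatured in 1.5 M HCl for 30 min and neutralised with sodium borate pH 8.5. Cells were permeabilised (0.1% Triton X-100), blocked (1% BSA), stained with anti-3meC overnight at 4°C, then Alexa-594 secondary, with DAPI counterstain. Signal was quantified as mean ± SE of three independent assays by Student's t-test.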

[8] = tested on: MEFs, CHO and DT40 cell lines lacking RAD51C; cancer cells lacking ALKBH3; details: cited from earlier work
NCI-H23 cells [9] = assay: Calcein-AM viability assay, NCI-H23; type: cell-based, human; details: MMS 400 μM, 48 h; knockdown of RAD51C, ALKBH3, or both
How it was run: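 NCI-H23 cells grown in DMEM with 10% FBS at 37°C and 5% CO₂. Stable shRNA knockdown made by electroporation and 1 μg/ml puromycin selection for 30 days; the control shRNA targets luciferase. After MMS, cells were stained 30 min at 37°C with 2 μM Calcein AM in PBS and imaged by inverted fluorescence microscope. Percent MMS-induced cytotoxicity was plotted.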

PC-3 cells [10] = assay: Calcein-AM viability assay, PC-3; type: cell-based, human; details: MMS 400 μM, 48 h; knockdown of RAD51C, ALKBH3, or both
How it was run: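 PC-3 cells grown in Ham's F-12 GlutaMAX with 10% FBS at 37°C and 5% CO₂. Stable shRNA knockdown made by electroporation and 1 μg/ml puromycin selection for 30 days; the control shRNA targets luciferase. After MMS, cells were stained 30 min at 37°C with 2 μM Calcein AM in PBS and imaged by inverted fluorescence microscope. Percent MMS-induced cytotoxicity was plotted.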

PC-3 cells [11] = assay: Cell survival assay; type: cell-based, human; details: MTT, MMS 50–400 μM, 48 h
How it was run: as §1

NCI-H23 cells [12] = assay: Immunofluorescence of 3meC, NCI-H23; type: cell-based, human; details: stable RAD51C knockdown NCI-H23, MMS 400 μM, 48 h; at least 50 cells counted
How it was run: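 RNAi-resistant Flag-HA-RAD51C, wild-type or Δ42–52, was electroporated into stable RAD51C-knockdown cells 24 h before MMS. Cells were fixed in formaldehyde, denatured in HCl, then co-stained for anti-HA (recombinant protein) and anti-3meC, with DAPI. Images were taken by fluorescence microscopy and signals quantified.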

[13] = HEK-293T, Flag-HA-RAD51C constructs and Myc-ALKBH3 co-expressed, anti-Flag
[14] = 3′-tailed DNA 0.6–9.6 μM, ALKBH3 0.2 μM, RAD51C or RAD51CΔ42–52 4 μM, FDH-coupled
[15] = combined RAD51C and ALKBH3 knockdown
[16] = stable RAD51C and ALKBH3 knockdown

## RAD51C: human RAD51 paralogue, recombinant or expressed (tag-less, His-tag or Flag-HA)
GST-ALKBH3
  pull-down by GST-ALKBH3: could be pulled down by GST-ALKBH3
RAD51D
  yeast two-hybrid interaction with RAD51D: weak interaction
ALKBH3 [1]
  yeast two-hybrid interaction with ALKBH3: robust interaction
ALKBH3 [2]; [13]
  co-immunoprecipitation of ALKBH3: ALKBH3 was immunoprecipitated with RAD51C
ALKBH3 [2]; anti-Flag
  co-immunoprecipitation of endogenous ALKBH3: immunoprecipitated endogenous ALKBH3 in both the cell lines
ALKBH3 [2]; PC-3, endogenous proteins, anti-RAD51C antibody
  co-immunoprecipitation of ALKBH3: ALKBH3 could indeed be immunoprecipitated with RAD51C
ALKBH3 [3]
  effect on 3meC level: reduction in the levels of 3meC in 3′-tailed DNA was higher compared to the ALKBH3 alone
[4]
  effect on mutant ALKBH3 activity: indistinguishable from the mutant ALKBH3 alone
RAD51
  yeast two-hybrid interaction with RAD51: weak interaction
RAD51B
  yeast two-hybrid interaction with RAD51B: interacted strongly
ALKBH3 [5]; ALKBH3 0.2 μM, RAD51C 4.0 μM
  effect of ATP exclusion or ATP-γ-S on RAD51C stimulation: did not affect the results
ALKBH3 [5]; RAD51C without ALKBH3
  formaldehyde release, RAD51C only: did not result in any formaldehyde release
XRCC3
  yeast two-hybrid interaction with XRCC3: interacted strongly
ALKBH3 [6]; [14]
  Km: 1.7 µM
  kcat/KM: 2.6 min^-1μM^-1
ALKBH3 [6]; 3′-tailed DNA, RAD51C 4 μM with ALKBH3 0.2 μM
  Vmax: increased the Vmax for ALKBH3 reaction

## COS(C)(=O)=O [MMS, methyl methanesulphonate]
NCI-H23 cells [7]; [15]
  cell survival, combined knockdown: severe cell survival defect
NCI-H23 cells [7]; [16]
  cell proliferation: significantly affected
PC3 cells; MMS 400 μM, ALKBH3 knockdown
  3meC accumulation in nucleus: a number of cells showed 3meC accumulation in the nucleus
PC3 cells; MMS 400 μM, RAD51C knockdown
  3meC level, effect less than ALKBH3 knockdown: ~50%
PC3 cells; MMS 400 μM, combined RAD51C and ALKBH3 knockdown
  3meC accumulation in nucleus: 3meC accumulation in the nucleus in a manner epistatic with ALKBH3 knockdown
PC3 cells; MMS 400 μM, control shRNA
  3meC signal in nucleus: no visible signal for 3meC were detected in the nucleus
[8]
  MMS sensitivity: MMS sensitivity
NCI-H23 cells [9]
  MMS sensitivity (Calcein-AM): MMS sensitive
PC-3 cells [10]
  MMS sensitivity (Calcein-AM): MMS sensitive
PC-3 cells [11]; [15]
  cell survival, combined knockdown: severe cell survival defect
PC-3 cells [11]; [16]
  cell proliferation: significantly affected

B1: RAD51CΔ42–52 (protein)
chain: MRGKTFRFEMQRDLVSFPLSPAVRVKLVSAGFQTAEELLEVSKAEALETLQIIRRECLTNKPRYAGTSESHKKCTALELLEQEHTQGFIITFCSALDDILGGGVPLMKTTEICGAPGVGKTQLCMQLAVDVQIPECFGGVAGEAVFIDTEGSFMVDRVVDLATACIQHLQLIAEKHKGEEHRKALEDFTLDNILSHIYYFRCRDYTELLAQVYLLPDFLSEHSKVRLVIVDGIAFPFRHDLDDLSLRTRLLNGLAQQMISLANNHRLAVILTNQMTTKIDRNQALLVPALGESWGHAATIRLIFHWDRKQRLATLYKSPSQKECTVLFQIKPQGFRDTVVTSACSLQTEGSLSTRKRSRDPEEEL
modifications: left off: Gal4 activation domain, end not stated, kept
GST-ALKBH3
  pull-down by GST-ALKBH3: could not be pulled down by GST-ALKBH3
PC3 cells; stable RAD51C knockdown PC3, MMS 400 μM, at least 50 cells counted
  3meC signal increase after mutant expression: at least 50%
RAD51D
  yeast two-hybrid interaction with RAD51D: weak interaction
ALKBH3 [1]
  yeast two-hybrid interaction with ALKBH3: completely abolished
ALKBH3 [2]; [13]
  co-immunoprecipitation of ALKBH3: not with RAD51CΔ42–52
ALKBH3 [2]; anti-Flag
  co-immunoprecipitation of endogenous ALKBH3: significantly reduced amount of endogenous ALKBH3 was immunoprecipitated
ALKBH3 [3]
  effect on 3meC level: could not result in any significant reduction in the levels of 3meC compared to ALKBH3 alone
RAD51
  yeast two-hybrid interaction with RAD51: weak interaction
RAD51B
  yeast two-hybrid interaction with RAD51B: interacted strongly
NCI-H23 cells [12]
  3meC signal increase after mutant expression: at least 50%
XRCC3
  yeast two-hybrid interaction with XRCC3: interacted strongly
ALKBH3 [6]; [14]
  kcat/KM: 1.42 min^-1μM^-1
